ChEMBL document CHEMBL4382268, “Glycyrrhetinic acid derivatives containing aminophosphonate ester species as multidrug resistance reversers that block the NF-κB pathway and cell proliferation” (Bioorg Med Chem Lett, 2018)

Tests used:
L02 = test: Antiproliferative activity against human HL-7702 cells after 48 hrs by MTT assay; type: functional, cell-based; conditions: L02, 48 h
Outline: (§1)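 MTT read-out of antiproliferative activity across cancer lines HepG-2, NCI-H460, MGC-803, A549 and MG-63 and normal liver line HL-7702. IC50 given as mean ± S.D. of three separate experiments, each run in triplicate.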

[1] = Inhibition of TNF-alpha induced NF-kappaB activation in human A549 cells after 7 hrs by Bright-Glo luciferase reporter gene assay; type: cell-based
Outline: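 A549 cells transiently cotransfected with an NF-κB-Luc reporter and stimulated with TNF-α. Luciferase read-out of inhibition gives IC50, the mean of at least three independent experiments each with triplicates.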

HepG2 = test: Antiproliferative activity against human HepG2 cells after 48 hrs by MTT assay; type: functional, cell-based; conditions: HepG2, 48 h; outline: as §1
NCI-H460 = test: Antiproliferative activity against human NCI-H460 cells after 48 hrs by MTT assay; type: functional, cell-based; conditions: NCI-H460, 48 h; outline: as §1
MGC-803 = test: Antiproliferative activity against human MGC803 cells after 48 hrs by MTT assay; type: functional, cell-based; conditions: MGC-803, 48 h; outline: as §1
A549 = test: Antiproliferative activity against human A549 cells after 48 hrs by MTT assay; type: functional, cell-based; conditions: A549, 48 h; outline: as §1
MG-63 = test: Antiproliferative activity against human MG63 cells after 48 hrs by MTT assay; type: functional, cell-based; conditions: MG-63, 48 h; outline: as §1
[2] = Homo sapiens, A549, 7 h, read-out: IC50

Compound	IC50 (L02) [µM]	IC50 [1, 2] [µM]	IC50 (HepG2) [µM]	IC50 (NCI-H460) [µM]	IC50 (MGC-803) [µM]	IC50 (A549) [µM]	IC50 (MG-63) [µM]	IC50 ([1]; a549)
CCOP(=O)(OCC)C(Nc1ccc(CC(=O)NCCCNC(=O)[C@@]2(C)CC[C@]3(C)CC[C@]4(C)C(=CC(=O)[C@@H]5[C@@]6(C)CC[C@H](OC(C)=O)C(C)(C)[C@@H]6CC[C@]54C)[C@@H]3C2)cc1)c1cccc(OC)c1 (stereo partly specified)	> 50	> 30	38.2	31.7	36.7	39.3	39.5	–
CCOP(=O)(OCC)C(Nc1ccc(CC(=O)NCCCCNC(=O)[C@@]2(C)CC[C@]3(C)CC[C@]4(C)C(=CC(=O)[C@@H]5[C@@]6(C)CC[C@H](O)C(C)(C)[C@@H]6CC[C@]54C)[C@@H]3C2)cc1)c1ccc(OC)cc1 (stereo partly specified)	> 50	13.1	32.2	24	22.2	25.2	17.2	–
CCOP(=O)(OCC)C(Nc1ccc(CC(=O)NCCCNC(=O)[C@@]2(C)CC[C@]3(C)CC[C@]4(C)C(=CC(=O)[C@@H]5[C@@]6(C)CC[C@H](O)C(C)(C)[C@@H]6CC[C@]54C)[C@@H]3C2)cc1)c1ccc(OC)cc1 (stereo partly specified)	> 50	17.1	36.8	29.4	25.7	23.1	23.6	–
CCOP(=O)(OCC)C(Nc1ccc(CC(=O)NCCCNC(=O)[C@@]2(C)CC[C@]3(C)CC[C@]4(C)C(=CC(=O)[C@@H]5[C@@]6(C)CC[C@H](OC(C)=O)C(C)(C)[C@@H]6CC[C@]54C)[C@@H]3C2)cc1)c1cccc(F)c1 (stereo partly specified)	> 50	> 30	37.7	29.5	27.2	34	> 50	–
CCOP(=O)(OCC)C(Nc1ccc(CC(=O)NCCCCNC(=O)[C@@]2(C)CC[C@]3(C)CC[C@]4(C)C(=CC(=O)[C@@H]5[C@@]6(C)CC[C@H](O)C(C)(C)[C@@H]6CC[C@]54C)[C@@H]3C2)cc1)c1ccccc1 (stereo partly specified)	> 50	25.1	37.1	30.5	36.3	33.2	27.8	–
CCOP(=O)(OCC)C(Nc1ccc(CC(=O)NCCCNC(=O)[C@@]2(C)CC[C@]3(C)CC[C@]4(C)C(=CC(=O)[C@@H]5[C@@]6(C)CC[C@H](O)C(C)(C)[C@@H]6CC[C@]54C)[C@@H]3C2)cc1)c1ccc(F)cc1 (stereo partly specified)	> 50	8.89	29.1	17.3	20.5	17.9	16.5	–
CCOP(=O)(OCC)C(Nc1ccc(CC(=O)NCCCNC(=O)[C@@]2(C)CC[C@]3(C)CC[C@]4(C)C(=CC(=O)[C@@H]5[C@@]6(C)CC[C@H](O)C(C)(C)[C@@H]6CC[C@]54C)[C@@H]3C2)cc1)c1cccc(F)c1 (stereo partly specified)	> 50	–	> 50	> 50	> 50	> 50	> 50	Not Active
CCOP(=O)(OCC)C(Nc1ccc(CC(=O)NCCCNC(=O)[C@@]2(C)CC[C@]3(C)CC[C@]4(C)C(=CC(=O)[C@@H]5[C@@]6(C)CC[C@H](OC(C)=O)C(C)(C)[C@@H]6CC[C@]54C)[C@@H]3C2)cc1)c1ccc(Br)cc1 (stereo partly specified)	> 50	28.4	23.6	17.1	29.9	20.5	21.3	–
CC[C@@]1(O)C(=O)OCc2c1cc1n(c2=O)Cc2cc3cc(O)ccc3nc2-1 [HYDROXYCAMPTOTHECIN]	10.2	–	–	10.1	9.71	9.13	10.7	–
